target: T1, 5-hydroxytryptamine receptor 1A (Homo sapiens, UniProt P08908); experiment: Displacement of [3H]8-OH-DPAT from 5-HT1A receptor (unknown origin) expressed in HEK293 cells by liquid scintillation counter; format: cell-based; conditions: not given
T1 sequence (P08908 whole entry): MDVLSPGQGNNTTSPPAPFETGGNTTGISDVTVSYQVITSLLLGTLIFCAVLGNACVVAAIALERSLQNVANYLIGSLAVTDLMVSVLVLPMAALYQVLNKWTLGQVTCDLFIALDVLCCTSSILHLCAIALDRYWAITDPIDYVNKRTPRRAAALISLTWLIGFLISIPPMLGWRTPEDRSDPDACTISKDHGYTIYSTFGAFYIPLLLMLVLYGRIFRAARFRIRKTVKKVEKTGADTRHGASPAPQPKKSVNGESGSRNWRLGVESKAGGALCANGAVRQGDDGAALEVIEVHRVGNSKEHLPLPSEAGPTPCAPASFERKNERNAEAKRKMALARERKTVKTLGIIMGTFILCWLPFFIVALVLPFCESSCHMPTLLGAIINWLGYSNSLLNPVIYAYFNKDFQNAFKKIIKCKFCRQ

Row | SMILES | Ki [nM]
1 | COc1cc2c(cc1O)[C@@H]1Cc3c(CO)c(OC)cc(OC)c3CN1CC2 | > 5000

target: T2, D(1A) dopamine receptor (Homo sapiens, UniProt P21728); experiment: Displacement of [3H]SCH23390 from dopamine D1 receptor (unknown origin) expressed in human HEK293 cells by liquid scintillation counter; format: cell-based; conditions: not given
T2 sequence (P21728 whole entry): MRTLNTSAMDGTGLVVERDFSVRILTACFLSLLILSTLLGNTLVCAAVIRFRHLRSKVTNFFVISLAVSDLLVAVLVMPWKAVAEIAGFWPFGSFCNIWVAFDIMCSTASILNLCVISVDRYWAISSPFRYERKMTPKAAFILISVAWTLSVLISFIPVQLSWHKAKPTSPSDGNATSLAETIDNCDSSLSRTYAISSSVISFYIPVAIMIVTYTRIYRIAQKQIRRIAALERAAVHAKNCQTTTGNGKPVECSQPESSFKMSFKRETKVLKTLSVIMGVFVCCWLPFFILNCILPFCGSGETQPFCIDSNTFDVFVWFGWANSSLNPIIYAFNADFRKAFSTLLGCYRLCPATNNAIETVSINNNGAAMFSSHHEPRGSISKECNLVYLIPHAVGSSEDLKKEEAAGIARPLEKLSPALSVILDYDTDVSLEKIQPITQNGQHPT
Summary of the method: (§1)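 Stably transfected HEK293T D1 membranes, […], duplicate incubation 50 min at 30 °C with [3H]SCH23390 in 50 mM Tris, 4 mM MgCl2, pH 7.4. Nonspecific binding with 10 μM SCH23390. GF/B filtration, scintillation counting.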

Row | SMILES | Ki [nM]
2 | COc1cc2c(cc1O)[C@H]1Cc3ccc(O)c(OC)c3CN1CC2 | 135
3 | COc1cc2c(cc1OC)[C@@H]1Cc3ccc(OC)c(O)c3CN1CC2 [TETRAHYDROPALMATRUBINE] | 443
4 | COc1c(O)ccc2c1CN1CCc3cc4c(cc3[C@H]1C2)OCO4 | 565
6 | COc1ccc2c(c1O)CN1CCc3cc4c(cc3[C@H]1C2)OCO4 | > 5000
7 | COc1cc2c(cc1O)CCN1Cc3c(ccc(OC)c3OC)C[C@H]21 | 1190
8 | COc1cc2c(cc1O)[C@H]1Cc3ccc(OC)c(O)c3CN1CC2 | 529
10 | COc1ccc2c(c1OC)CN1CCc3cc4c(cc3[C@H]1C2)OCO4 | > 5000
11 | COc1cc2c(cc1O)CCN1Cc3c(ccc(OC)c3OC)C[C@@H]21 | 310
12 | COc1cc2c(cc1O)[C@@H]1Cc3cc4c(cc3CN1CC2)OCO4 | 4.2

target: T3, 5-hydroxytryptamine receptor 1A (Homo sapiens) (UniProt P08908); experiment: Inhibition of [3H]8-OH-DPAT binding to 5-HT1A receptor (unknown origin) expressed in HEK293 cells at 10 uM by liquid scintillation counter relative to control; format: cell-based; conditions: not given
T3 sequence (whole entry): T1 sequence (P08908 whole entry)
Summary of the method: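 Membranes of HEK293T stably transfected with 5-HT1A, […], incubated in duplicate 50 min at 30 °C with [3H]8-OH-DPAT in 50 mM Tris, 4 mM MgCl2, pH 7.4. Nonspecific binding with 10 μM WAY100635. Filtration on GF/B, cold Tris/EDTA wash, scintillation counting.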

Row | SMILES | inhibition [%]
13 | NCCc1c[nH]c2ccc(O)cc12 | 100
14 | COc1cc2c(cc1O)[C@H]1Cc3ccc(O)c(OC)c3CN1CC2 | 53.6
15 | COc1cc2c(cc1OC)[C@H]1Cc3ccc(OC)c(O)c3CN1CC2 | 6.2
16 | COc1cc2c(cc1OC)[C@H]1Cc3ccc(O)c(OC)c3CN1CC2 | 65.5
17 | COc1cc2c(cc1OC)[C@@H]1Cc3ccc(OC)c(O)c3CN1CC2 [TETRAHYDROPALMATRUBINE] | 30.5
18 | COc1c(O)ccc2c1CN1CCc3cc4c(cc3[C@H]1C2)OCO4 | 63.6
19 | COc1cc2c(cc1O)[C@@H]1Cc3ccc(OC)c(OC)c3CN1CC2 | 71.1
20 | COc1ccc2c(c1O)CN1CCc3cc4c(cc3[C@H]1C2)OCO4 | 25.5
21 | COc1cc2c(cc1O)CCN1Cc3c(ccc(OC)c3OC)C[C@H]21 | 55.4
22 | COc1cc2c(cc1OC)[C@H]1Cc3ccc(OC)c(OC)c3CN1CC2 | 30.4
23 | COc1cc2c(cc1O)[C@H]1Cc3ccc(OC)c(O)c3CN1CC2 | 2
24 | COc1cc2c(cc1O)[C@H]1Cc3ccc(OC)c(OC)c3CN1CC2 | 64.2
25 | COc1ccc2c(c1OC)CN1CCc3cc4c(cc3[C@H]1C2)OCO4 | 34.5
26 | COc1cc2c(cc1O)CCN1Cc3c(ccc(O)c3OC)C[C@H]21 | 13.2
27 | COc1cc2c(cc1O)CCN1Cc3c(ccc(OC)c3OC)C[C@@H]21 | 50.5
28 | COc1cc2c(cc1O)CCN1Cc3c(ccc(OC)c3O)C[C@H]21 | 31.5
29 | COc1cc2c(cc1O)[C@@H]1Cc3cc4c(cc3CN1CC2)OCO4 | 61

target: D(2) dopamine receptor (Homo sapiens, UniProt P14416); conditions: HEK293, at 10 µM
Sequence (P14416 whole entry): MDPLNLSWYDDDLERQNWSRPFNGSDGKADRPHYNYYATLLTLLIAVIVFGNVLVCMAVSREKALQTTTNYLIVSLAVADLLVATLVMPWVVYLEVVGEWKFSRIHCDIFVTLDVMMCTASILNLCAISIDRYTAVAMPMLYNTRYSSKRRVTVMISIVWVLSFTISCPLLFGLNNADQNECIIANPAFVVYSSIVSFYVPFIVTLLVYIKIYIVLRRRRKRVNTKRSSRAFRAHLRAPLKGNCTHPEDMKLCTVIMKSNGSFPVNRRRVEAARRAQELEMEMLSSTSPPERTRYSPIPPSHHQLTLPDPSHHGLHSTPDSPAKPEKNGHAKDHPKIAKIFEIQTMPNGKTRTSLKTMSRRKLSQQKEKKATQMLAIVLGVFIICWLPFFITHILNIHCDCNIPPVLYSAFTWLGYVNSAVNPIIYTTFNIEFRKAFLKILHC

Row | SMILES | inhibition [%]
30 | COc1cc2c(cc1O)[C@@H]1Cc3c(CO)c(OC)cc(OC)c3CN1CC2 | 94.8
31 | COc1cc2c(cc1O)[C@H]1Cc3ccc(O)c(OC)c3CN1CC2 | 53.7
32 | COc1cc2c(cc1OC)[C@H]1Cc3ccc(OC)c(O)c3CN1CC2 | 1.5
33 | COc1cc2c(cc1OC)[C@H]1Cc3ccc(O)c(OC)c3CN1CC2 | 3.4
34 | COc1cc2c(cc1OC)[C@@H]1Cc3ccc(OC)c(O)c3CN1CC2 [TETRAHYDROPALMATRUBINE] | 22.7
35 | COc1c(O)ccc2c1CN1CCc3cc4c(cc3[C@H]1C2)OCO4 | 40.5
36 | COc1ccc2c(c1O)CN1CCc3cc4c(cc3[C@H]1C2)OCO4 | 20.4
37 | COc1cc2c(cc1O)CCN1Cc3c(ccc(OC)c3OC)C[C@H]21 | 71.5
38 | COc1cc2c(cc1OC)[C@H]1Cc3ccc(OC)c(OC)c3CN1CC2 | 20.5
39 | COc1cc2c(cc1O)[C@H]1Cc3ccc(OC)c(O)c3CN1CC2 | 31.8
40 | COc1cc2c(cc1O)[C@@H]1Cc3cc(C)cc(C)c3CN1CC2 | 90.1
41 | COc1ccc2c(c1)C[C@H]1c3cc(O)c(OC)cc3CCN1C2 | 90
42 | O=C(CCCN1CCC2(CC1)C(=O)NCN2c1ccccc1)c1ccc(F)cc1 | 100
43 | COc1ccc2c(c1OC)CN1CCc3cc4c(cc3[C@H]1C2)OCO4 | 26.6
44 | COc1cc2c(cc1O)CCN1Cc3c(ccc(O)c3OC)C[C@H]21 | 27.7
45 | COc1cc2c(cc1O)CCN1Cc3c(ccc(OC)c3OC)C[C@@H]21 | 63.2
46 | COc1cc2c(cc1O)CCN1Cc3c(ccc(OC)c3O)C[C@H]21 | 8.16
47 | COc1cc2c(cc1O)[C@@H]1Cc3cc4c(cc3CN1CC2)OCO4 | 100

target: 5-hydroxytryptamine receptor 2A (Homo sapiens, UniProt P28223); experiment: Inhibition of [3H]Ketanserin binding to 5-HT2A receptor (unknown origin) expressed in HEK293 cells at 10 uM by liquid scintillation counter relative to control; format: cell-based; conditions: not given
Sequence (P28223 whole entry): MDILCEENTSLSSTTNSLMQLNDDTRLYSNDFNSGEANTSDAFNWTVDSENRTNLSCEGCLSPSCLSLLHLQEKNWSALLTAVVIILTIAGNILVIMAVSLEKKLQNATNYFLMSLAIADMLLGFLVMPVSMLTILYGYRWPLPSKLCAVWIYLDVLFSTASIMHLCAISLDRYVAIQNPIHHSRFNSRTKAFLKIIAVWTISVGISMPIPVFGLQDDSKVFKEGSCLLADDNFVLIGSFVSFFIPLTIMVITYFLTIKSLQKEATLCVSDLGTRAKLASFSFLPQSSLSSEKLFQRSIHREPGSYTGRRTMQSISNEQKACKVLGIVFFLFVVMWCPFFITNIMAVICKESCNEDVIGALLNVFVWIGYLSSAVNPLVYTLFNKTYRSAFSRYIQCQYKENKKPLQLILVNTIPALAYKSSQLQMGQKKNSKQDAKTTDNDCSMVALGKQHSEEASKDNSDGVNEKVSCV
Summary of the method: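 Membranes of HEK293T stably transfected with 5-HT2A, […], incubated in duplicate 15 min at 37 °C with [3H]ketanserin in 50 mM Tris, 4 mM MgCl2, pH 7.4. […] GF/B filtration, cold wash, scintillation counting.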

Row | SMILES | inhibition [%]
48 | COc1cc2c(cc1O)[C@H]1Cc3ccc(O)c(OC)c3CN1CC2 | 16.4
49 | COc1cc2c(cc1OC)[C@H]1Cc3ccc(OC)c(O)c3CN1CC2 | 19.3
50 | COc1cc2c(cc1OC)[C@H]1Cc3ccc(O)c(OC)c3CN1CC2 | 27.9
51 | COc1cc2c(cc1OC)[C@@H]1Cc3ccc(OC)c(O)c3CN1CC2 [TETRAHYDROPALMATRUBINE] | 20
52 | COc1c(O)ccc2c1CN1CCc3cc4c(cc3[C@H]1C2)OCO4 | 25.3
53 | COc1cc2c(cc1O)[C@@H]1Cc3ccc(OC)c(OC)c3CN1CC2 | 40.5
54 | COc1ccc2c(c1O)CN1CCc3cc4c(cc3[C@H]1C2)OCO4 | 10.9
55 | COc1cc2c(cc1O)CCN1Cc3c(ccc(OC)c3OC)C[C@H]21 | 40.4
56 | COc1cc2c(cc1OC)[C@H]1Cc3ccc(OC)c(OC)c3CN1CC2 | 29.7
57 | COc1cc2c(cc1O)[C@H]1Cc3ccc(OC)c(O)c3CN1CC2 | 26.3
58 | O=C(CCCN1CCC2(CC1)C(=O)NCN2c1ccccc1)c1ccc(F)cc1 | 100
59 | COc1cc2c(cc1O)[C@H]1Cc3ccc(OC)c(OC)c3CN1CC2 | 40.6
60 | COc1ccc2c(c1OC)CN1CCc3cc4c(cc3[C@H]1C2)OCO4 | 18.3
61 | COc1cc2c(cc1O)CCN1Cc3c(ccc(O)c3OC)C[C@H]21 | 13.9
62 | COc1cc2c(cc1O)CCN1Cc3c(ccc(OC)c3OC)C[C@@H]21 | 38
63 | COc1cc2c(cc1O)CCN1Cc3c(ccc(OC)c3O)C[C@H]21 | 36
64 | COc1cc2c(cc1O)[C@@H]1Cc3cc4c(cc3CN1CC2)OCO4 | 49.9

target: T2, D(1A) dopamine receptor; experiment: Inhibition of [3H]SCH23390 binding to dopamine D1 receptor (unknown origin) expressed in human HEK293 cells at 10 uM by liquid scintillation counter relative to control; format: cell-based; conditions: not given; summary of the method: as §1

Row | SMILES | inhibition [%]
65 | COc1cc2c(cc1O)[C@@H]1Cc3c(CO)c(OC)cc(OC)c3CN1CC2 | 104
66 | COc1cc2c(cc1O)[C@H]1Cc3ccc(O)c(OC)c3CN1CC2 | 94.4
67 | COc1cc2c(cc1OC)[C@H]1Cc3ccc(OC)c(O)c3CN1CC2 | 35.9
68 | COc1cc2c(cc1OC)[C@H]1Cc3ccc(O)c(OC)c3CN1CC2 | 54.4
69 | COc1cc2c(cc1OC)[C@@H]1Cc3ccc(OC)c(O)c3CN1CC2 [TETRAHYDROPALMATRUBINE] | 87.7
70 | COc1c(O)ccc2c1CN1CCc3cc4c(cc3[C@H]1C2)OCO4 | 95.8
71 | COc1cc2c(cc1O)[C@@H]1Cc3ccc(OC)c(OC)c3CN1CC2 | 99.2
72 | COc1ccc2c(c1O)CN1CCc3cc4c(cc3[C@H]1C2)OCO4 | 78.9
73 | COc1cc2c(c(OC)c1)CN1CCc3cc(OC)c(O)cc3[C@@H]1C2 | 99.8
74 | COc1cc2c(cc1O)CCN1Cc3c(ccc(OC)c3OC)C[C@H]21 | 88.8
75 | COc1cc2c(cc1OC)[C@H]1Cc3ccc(OC)c(OC)c3CN1CC2 | 39.8
76 | COc1cc2c(cc1O)[C@H]1Cc3ccc(OC)c(O)c3CN1CC2 | 84.5
77 | COc1cc2c(cc1O)[C@@H]1Cc3cc(C)cc(C)c3CN1CC2 | 99
78 | COc1ccc2c(c1)C[C@H]1c3cc(O)c(OC)cc3CCN1C2 | 97.5
79 | COc1cc2c(cc1O)[C@H]1Cc3ccc(OC)c(OC)c3CN1CC2 | 99.5
80 | COc1ccc2c(c1OC)CN1CCc3cc4c(cc3[C@H]1C2)OCO4 | 75.5
81 | COc1cc2c(cc1O)CCN1Cc3c(ccc(O)c3OC)C[C@H]21 | 67.1
82 | COc1cc2c(cc1O)CCN1Cc3c(ccc(OC)c3OC)C[C@@H]21 | 84.1
83 | COc1cc2c(cc1O)CCN1Cc3c(ccc(OC)c3O)C[C@H]21 | 49.4
84 | COc1cc2c(cc1O)[C@@H]1Cc3cc4c(cc3CN1CC2)OCO4 | 99.6
85 | CN1CCc2cc(Cl)c(O)cc2C(c2ccccc2)C1 (stereo not given) | 100

Source: ChEMBL document CHEMBL2331343 (Bioorg Med Chem, 2013)
